Source: ChEMBL document CHEMBL3817796, “Discovery of Novel 15-Lipoxygenase Activators To Shift the Human Arachidonic Acid Metabolic Network toward Inflammation Resolution” (J Med Chem, 2016)
Calls of active or inactive are those of the source. The calls are words filed in the database; no cut-off is given here.

Columns and labels:
[1] = molecular target: T1, Leukotriene A-4 hydrolase (Homo sapiens) (UniProt P09960); test: Inhibition of LTA4H hydrolase activity (unknown origin) assessed as reduction in LTB4 formation at 100 uM by enzyme linked immunosorbent assay
T1 sequence (whole entry): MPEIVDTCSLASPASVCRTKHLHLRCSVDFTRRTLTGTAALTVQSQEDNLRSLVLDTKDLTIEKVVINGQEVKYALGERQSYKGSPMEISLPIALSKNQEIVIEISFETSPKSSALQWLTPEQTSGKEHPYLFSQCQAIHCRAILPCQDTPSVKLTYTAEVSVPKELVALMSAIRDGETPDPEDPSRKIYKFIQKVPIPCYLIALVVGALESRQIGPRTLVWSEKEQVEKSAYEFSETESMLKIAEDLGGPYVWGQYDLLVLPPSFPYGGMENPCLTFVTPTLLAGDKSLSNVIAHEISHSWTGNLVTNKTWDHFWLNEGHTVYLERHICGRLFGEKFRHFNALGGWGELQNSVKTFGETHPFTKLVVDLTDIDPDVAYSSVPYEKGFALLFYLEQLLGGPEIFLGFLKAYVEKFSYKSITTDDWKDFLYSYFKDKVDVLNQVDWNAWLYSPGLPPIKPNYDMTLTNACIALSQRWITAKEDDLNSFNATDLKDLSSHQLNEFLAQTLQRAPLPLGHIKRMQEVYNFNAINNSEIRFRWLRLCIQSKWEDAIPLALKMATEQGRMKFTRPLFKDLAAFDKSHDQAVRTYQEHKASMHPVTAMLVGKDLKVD
Summary of the method: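 LTA4H hydrolase activity read as LTB4 formation by ELISA. Compound handled as in the 15-LOX assay.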

[2] = molecular target: T2, Polyunsaturated fatty acid lipoxygenase ALOX15 (Homo sapiens) (UniProt P16050); test: Activation of 15-LOX in human PMN assessed as 15-HETE production at 6.2 to 40 uM pre-incubated for 15 mins before A23187, Ca2+ and Mg2+ stimulation for 1 hr by LC-MS method
T2 sequence (whole entry): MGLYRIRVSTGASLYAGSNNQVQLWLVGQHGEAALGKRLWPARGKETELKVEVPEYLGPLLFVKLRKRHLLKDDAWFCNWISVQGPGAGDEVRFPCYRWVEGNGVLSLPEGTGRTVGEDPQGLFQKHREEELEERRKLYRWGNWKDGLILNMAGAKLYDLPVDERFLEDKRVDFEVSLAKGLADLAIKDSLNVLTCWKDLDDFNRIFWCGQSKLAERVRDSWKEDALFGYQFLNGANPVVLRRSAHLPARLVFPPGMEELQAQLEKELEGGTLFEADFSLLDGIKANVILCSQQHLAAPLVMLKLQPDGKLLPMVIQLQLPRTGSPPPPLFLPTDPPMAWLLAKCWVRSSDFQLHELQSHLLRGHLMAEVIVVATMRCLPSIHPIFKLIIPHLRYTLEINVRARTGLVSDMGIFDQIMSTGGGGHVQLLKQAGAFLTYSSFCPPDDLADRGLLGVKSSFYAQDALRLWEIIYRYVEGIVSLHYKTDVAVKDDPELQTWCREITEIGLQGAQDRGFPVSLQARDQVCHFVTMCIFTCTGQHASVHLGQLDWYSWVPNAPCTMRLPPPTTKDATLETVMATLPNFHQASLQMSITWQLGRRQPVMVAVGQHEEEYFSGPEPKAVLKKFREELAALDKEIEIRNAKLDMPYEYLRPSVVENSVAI
Summary of the method: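 PMNs preincubated 15 min at 37 °C with compound or vehicle, then stimulated 1 h at 37 °C with 10 μM A23187 plus 2 mM Ca2+ and 2 mM Mg2+. Reactions stopped with cold methanol. Eicosanoids quantified by LC-MS.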

[3] = molecular target: T3, Cytosolic phospholipase A2 (Homo sapiens) (UniProt P47712); test: Inhibition of human cPLA2 assessed as reduction in hydrolysis of 7-hydroxycoumarinyl-gamma-linolenate or 2-oxo-2H-chromen-[…] (6Z,9Z,12Z)-octadeca-6,9,12-trienoate at 100 uM by fluorometry
T3 sequence (whole entry): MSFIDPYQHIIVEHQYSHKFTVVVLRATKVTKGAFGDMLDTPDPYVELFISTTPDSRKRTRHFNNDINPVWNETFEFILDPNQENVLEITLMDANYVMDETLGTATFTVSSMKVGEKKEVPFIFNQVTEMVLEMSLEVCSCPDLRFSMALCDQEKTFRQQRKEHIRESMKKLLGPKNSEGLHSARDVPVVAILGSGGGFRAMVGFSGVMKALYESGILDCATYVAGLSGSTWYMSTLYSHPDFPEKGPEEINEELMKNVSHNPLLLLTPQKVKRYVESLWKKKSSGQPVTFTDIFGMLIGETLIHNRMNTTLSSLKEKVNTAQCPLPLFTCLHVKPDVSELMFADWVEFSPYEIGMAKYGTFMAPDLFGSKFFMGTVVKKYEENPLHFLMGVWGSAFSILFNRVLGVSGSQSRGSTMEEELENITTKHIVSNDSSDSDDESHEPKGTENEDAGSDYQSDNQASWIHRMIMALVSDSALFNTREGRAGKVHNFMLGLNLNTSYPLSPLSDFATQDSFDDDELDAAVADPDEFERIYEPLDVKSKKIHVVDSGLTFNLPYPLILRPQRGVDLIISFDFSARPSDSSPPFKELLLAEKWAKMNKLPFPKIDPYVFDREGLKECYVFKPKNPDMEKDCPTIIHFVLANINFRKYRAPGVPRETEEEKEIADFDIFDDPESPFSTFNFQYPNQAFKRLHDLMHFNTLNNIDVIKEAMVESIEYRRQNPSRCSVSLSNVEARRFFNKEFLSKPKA
Summary of the method: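 Purified human cPLA2 (1 μg/mL final) started the reaction with 7-hydroxycoumarinyl-γ-linolenate substrate. Fluorescence (ex 355/em 460 nm) recorded over 84 min. Compound handled as in the 15-LOX assay.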

[4] = molecular target: T2, Polyunsaturated fatty acid lipoxygenase ALOX15 (Homo sapiens); test: Activation of 15-LOX in human whole blood assessed as 15-HETE production at 100 uM pre-incubated for 20 mins before stimulation with LPS and A23187 for 120 mins in presence of 2 uM 5-LOX inhibitor Zileuton by LC-MS/MS method; assay type: tissue-based
Summary of the method: (§1)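 Human blood preincubated 20 min at 37 °C with DMSO vehicle or compound in DMSO. LPS added at 100 μg/mL for 24 h at 37 °C, then A23187 at 20 μg/mL final. Samples frozen in liquid nitrogen at time points, lysed by freeze–thaw, with PGB2 internal standard. Analysed by C18 LC-MRM MS, negative ion. Change = control-normalized concentration minus 1, ×100%; 120 min value from AUC.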

[5] = molecular target: T2, Polyunsaturated fatty acid lipoxygenase ALOX15 (Homo sapiens); test: Activation of 15-LOX in human whole blood assessed as reduction in 5-HETE production at 100 uM pre-incubated for 20 mins before stimulation with LPS and A23187 for 120 mins in presence of 2 uM […] inhibitor Zileuton by LC-MS/MS method; assay type: tissue-based; summary of the method: as §1

CN1CCN(CC(=O)N2N=C3/C(=C/c4ccccc4)CCCC3C2c2ccccc2)CC1 (stereo not given)
inhibition [1]: < 5%
Activity [2]: Active
inhibition [3]: 20%
Activity [4]: 36%
Activity [5]: Active
